The results in this text go back to ChEMBL document CHEMBL6109036, “Azo derivatives of monoterpenes as anti-Helicobacter pylori agents: from synthesis to structure-based target investigation” (RSC Med Chem, 2025).

Values after ≈ are worked out from the molar mass of the structure shown.

What all share (type): functional
Assay [1] concerns Helicobacter pylori. The experiment in a line: Bactericidal against Helicobacter pylori Clinical isolate F4 measured after 72 hrs of incubation under microaerophilic conditions by modified broth dilution method. As to conditions: read-out: MBC99.9. The method, boiled down:
(§1)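 H. pylori (NCTC 11637, F1, 23, F4). Wells with no visible growth in the MIC assay spotted (10 μL) onto Skirrow agar. Plates incubated 72 h at 37 °C, microaerophilic, 100% humidity. MBC = concentration killing 99.9% of the initial inoculum. Triplicate, on at least three different days.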

The test system of assay [2] is Helicobacter pylori. The experiment in a line: Anti-bacterial activity against Helicobacter pylori measured after 72 hrs incubation by modified broth dilution method. A general note: Dilution methods test growth across graded concentrations, often in twofold steps.
The subject of assay [3] is Helicobacter pylori. Description: Bactericidal activity against Helicobacter pylori NCTC 11637 measured after 72 hrs of incubation under microaerophilic conditions by modified broth dilution method. As to conditions: read-out: MBC99.9. The method, boiled down:
as §1

For assay [4], the system named is Helicobacter pylori. The experiment in a line: Anti-bacterial activity against Helicobacter pylori Clinical isolate 23 measured after 72 hrs incubation by modified broth dilution method.
Assay [5] relates to Helicobacter pylori. The experiment in a line: Bactericidal activity against Helicobacter pylori Clinical isolate F1 measured after 72 hrs of incubation under microaerophilic conditions by modified broth dilution method. As to conditions: read-out: MBC99.9. The method, boiled down:
as §1

Assay [6] deals with Helicobacter pylori. Description: Anti-bacterial activity against Helicobacter pylori Clinical isolate F1 measured after 72 hrs incubation by modified broth dilution method.
Assay [7] has as its system Helicobacter pylori. Description: Anti-bacterial activity against Helicobacter pylori Clinical isolate F4 measured after 72 hrs incubation by modified broth dilution method.
Assay [8] relates to Helicobacter pylori. The experiment in a line: Bactericidal against Helicobacter pylori measured after 72 hrs of incubation under microaerophilic conditions by modified broth dilution method. As to conditions: for MBC: Helicobacter pylori, read-out: MBC99.9. The method, boiled down: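 Wells with no visible growth in the MIC assay spotted (10 μL) onto Skirrow agar. Plates incubated 72 h at 37 °C, microaerophilic, 100% humidity. Triplicate, on at least three different days.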

Assay [9] concerns Helicobacter pylori. The experiment in a line: Anti-bacterial activity against Helicobacter pylori NCTC 11637 measured after 72 hrs incubation by modified broth dilution method.
In assay [10] the test system is Helicobacter pylori. The experiment in a line: Bactericidal activity against Helicobacter pylori Clinical isolate 23 measured after 72 hrs of incubation under microaerophilic conditions by modified broth dilution method. The conditions noted are these: read-out: MBC99.9. The method, boiled down:
as §1

In general, MIC50 refers to an inhibitory concentration at the 50% level, which refers to growth in some studies and to a panel of isolates in others. Read a high MIC50 as weaker potency. A word on the MIC90: it is an inhibitory concentration at the 90% level, which refers to growth in some studies and to a panel of isolates in others. In general, MIC refers to the lowest concentration that inhibits growth of the organism. A lower MIC goes with a more susceptible organism. Regarding `COc1cccc(C=O)c1O`, the MBC was determined as 8 µg/mL (≈ 52.6 µM) with Helicobacter pylori [1]; 16 µg/mL (≈ 105 µM) in the assay on Helicobacter pylori [3]; 4 µg/mL (≈ 26.3 µM) in the assay on Helicobacter pylori [5]; 16 µg/mL (≈ 105 µM) in the assay with Helicobacter pylori [8]; 16 µg/mL (≈ 105 µM) with Helicobacter pylori [10]. In the assay with Helicobacter pylori [2], the MIC50 came to 8 µg/mL (≈ 52.6 µM). The molecule also had an MIC90 with Helicobacter pylori [2] of 16 µg/mL (≈ 105 µM). Besides, the MIC against Helicobacter pylori [4] was 16 µg/mL (≈ 105 µM); in the assay with Helicobacter pylori [6] it was 4 µg/mL (≈ 26.3 µM); with Helicobacter pylori [7], 8 µg/mL (≈ 52.6 µM); in the assay on Helicobacter pylori [9], 8 µg/mL (≈ 52.6 µM).

Regarding `C/C=C/c1ccc(O)c(OC)c1`, the MBC in the assay on Helicobacter pylori [1], in the assay on Helicobacter pylori [3], in the assay on Helicobacter pylori [5], in the assay with Helicobacter pylori [8] and in the assay with Helicobacter pylori [10] was 32 µg/mL (≈ 195 µM) throughout. For the same molecule, in the assay on Helicobacter pylori [2], the MIC50 came to 32 µg/mL (≈ 195 µM). For the same molecule, in the assay on Helicobacter pylori [2], the MIC90 turned out to be 32 µg/mL (≈ 195 µM). The MIC against Helicobacter pylori [4], with Helicobacter pylori [6], in the assay on Helicobacter pylori [7] and in the assay with Helicobacter pylori [9] was 32 µg/mL (≈ 195 µM) in each case.

For `C=CCc1cccc(OC)c1O`, the MBC in the assay on Helicobacter pylori [1], in the assay with Helicobacter pylori [3], with Helicobacter pylori [5], in the assay with Helicobacter pylori [8] and in the assay on Helicobacter pylori [10] was over 128 µg/mL each time. This molecule showed an MIC50 in the assay on Helicobacter pylori [2] of over 128 µg/mL. For the same molecule, the MIC90 against Helicobacter pylori [2] was over 128 µg/mL. The MIC against Helicobacter pylori [4], against Helicobacter pylori [6], against Helicobacter pylori [7] and against Helicobacter pylori [9] was over 128 µg/mL in each case.

Consider `Cc1cc(O)c(C(C)C)cc1C1(c2cc(C(C)C)c(O)cc2C)OS(=O)(=O)c2ccccc21`, for which the MBC with Helicobacter pylori [1] is over 128 µg/mL; with Helicobacter pylori [3], over 128 µg/mL; in the assay with Helicobacter pylori [5], 128 µg/mL (≈ 274 µM); with Helicobacter pylori [10] it was over 128 µg/mL. This molecule also yielded an MIC50 with Helicobacter pylori [2] of over 128 µg/mL. Besides, the MIC90 with Helicobacter pylori [2] was over 128 µg/mL. Further, the minimal inhibitory concentration (MIC) in the assay with Helicobacter pylori [4] is 128 µg/mL (≈ 274 µM); in the assay with Helicobacter pylori [6], 128 µg/mL (≈ 274 µM); in the assay with Helicobacter pylori [7], over 128 µg/mL; against Helicobacter pylori [9], over 128 µg/mL. Further, the MBC90 in the assay on Helicobacter pylori [8] is over 128 µg/mL.

`C=CCc1cc(/N=N/c2cccc(OC)c2)c(O)c(OC)c1`: the MBC in the assay with Helicobacter pylori [1], in the assay with Helicobacter pylori [3], in the assay on Helicobacter pylori [5] and with Helicobacter pylori [10] was over 128 µg/mL throughout. This molecule came in with an MIC50 against Helicobacter pylori [2] of over 128 µg/mL. The same molecule returned an MIC90 in the assay with Helicobacter pylori [2] of over 128 µg/mL. Further, the MIC in the assay with Helicobacter pylori [4], against Helicobacter pylori [6], with Helicobacter pylori [7] and with Helicobacter pylori [9] was over 128 µg/mL each time. In addition, in the assay on Helicobacter pylori [8], the MBC90 was over 128 µg/mL.

Consider `C=CCc1cc(/N=N/c2cccc([N+](=O)[O-])c2)c(O)c(OC)c1`, for which the MBC is 128 µg/mL (≈ 409 µM) in the assay with Helicobacter pylori [1], 128 µg/mL (≈ 409 µM) in the assay on Helicobacter pylori [3], over 128 µg/mL with Helicobacter pylori [5] and 128 µg/mL (≈ 409 µM) in the assay with Helicobacter pylori [10]. The same molecule gave an MIC50 in the assay on Helicobacter pylori [2] of 128 µg/mL (≈ 409 µM). Also, in the assay on Helicobacter pylori [2], the MIC90 was over 128 µg/mL. Also, the MIC in the assay with Helicobacter pylori [4], in the assay with Helicobacter pylori [6], against Helicobacter pylori [7] and in the assay with Helicobacter pylori [9] was 128 µg/mL (≈ 409 µM) each time. Moreover, in the assay with Helicobacter pylori [8], the MBC90 was over 128 µg/mL.

As for `C=CCc1cc(/N=N/c2ccccc2C)c(O)c(OC)c1`, the MBC with Helicobacter pylori [1] stood at 64 µg/mL (≈ 227 µM); with Helicobacter pylori [3] it was 128 µg/mL (≈ 453 µM); in the assay with Helicobacter pylori [5], 128 µg/mL (≈ 453 µM); with Helicobacter pylori [10], 64 µg/mL (≈ 227 µM). The same molecule gave an MIC50 in the assay with Helicobacter pylori [2] of 64 µg/mL (≈ 227 µM). In addition, in the assay with Helicobacter pylori [2], the MIC90 amounted to 128 µg/mL (≈ 453 µM). The MIC was 64 µg/mL (≈ 227 µM) against Helicobacter pylori [4], 128 µg/mL (≈ 453 µM) against Helicobacter pylori [6], 64 µg/mL (≈ 227 µM) in the assay with Helicobacter pylori [7] and 128 µg/mL (≈ 453 µM) against Helicobacter pylori [9]. In the assay on Helicobacter pylori [8], this molecule returned an MBC90 of 128 µg/mL (≈ 453 µM).

As to `CC[C@H]1OC(=O)[C@H](C)[C@@H](O[C@H]2C[C@@](C)(OC)[C@@H](O)[C@H](C)O2)[C@H](C)[C@@H](O[C@@H]2O[C@H](C)C[C@H](N(C)C)[C@H]2O)[C@](C)(OC)C[C@@H](C)C(=O)[C@H](C)[C@@H](O)[C@]1(C)O` [CLARITHROMYCIN], the MBC was determined as 256 µg/mL (≈ 342 µM) in the assay with Helicobacter pylori [1], 0.064 µg/mL (≈ 0.0856 µM) in the assay with Helicobacter pylori [3], 8 µg/mL (≈ 10.7 µM) with Helicobacter pylori [5] and 0.064 µg/mL (≈ 0.0856 µM) in the assay on Helicobacter pylori [10]. Further, in the assay on Helicobacter pylori [2], the MIC50 is 0.064 µg/mL (≈ 0.0856 µM). The MIC90 in the assay with Helicobacter pylori [2] was 256 µg/mL (≈ 342 µM). The MIC is 0.064 µg/mL (≈ 0.0856 µM) against Helicobacter pylori [4], 4 µg/mL (≈ 5.35 µM) in the assay on Helicobacter pylori [6], over 256 µg/mL with Helicobacter pylori [7] and 0.064 µg/mL (≈ 0.0856 µM) against Helicobacter pylori [9].
